Source: ChEMBL document CHEMBL2086380 (J Med Chem, 2012)
≈ marks a conversion by molar mass, not a printed value. Each block holds one compound with its values, some of them ahead of it. Calls of active or inactive are those of the source. The calls are words filed in the database; no cut-off is given here.

Key:
[1] = system: A-375; assay: Antiproliferative activity against human A375 cells after 72 hrs by CellTiterGlo assay; settings: A-375, 72 h
[2] = system: HCT-116; assay: Antiproliferative activity against human HCT116 cells after 72 hrs by CellTiterGlo assay; settings: HCT-116, 72 h
[3] = target: T1, Dual specificity mitogen-activated protein kinase kinase 1 (Homo sapiens, UniProt Q02750); assay: Inhibition of MEK1-mediated ERK1 phosphorylation after 30 mins by HTRF assay
T1 sequence (Q02750 whole entry): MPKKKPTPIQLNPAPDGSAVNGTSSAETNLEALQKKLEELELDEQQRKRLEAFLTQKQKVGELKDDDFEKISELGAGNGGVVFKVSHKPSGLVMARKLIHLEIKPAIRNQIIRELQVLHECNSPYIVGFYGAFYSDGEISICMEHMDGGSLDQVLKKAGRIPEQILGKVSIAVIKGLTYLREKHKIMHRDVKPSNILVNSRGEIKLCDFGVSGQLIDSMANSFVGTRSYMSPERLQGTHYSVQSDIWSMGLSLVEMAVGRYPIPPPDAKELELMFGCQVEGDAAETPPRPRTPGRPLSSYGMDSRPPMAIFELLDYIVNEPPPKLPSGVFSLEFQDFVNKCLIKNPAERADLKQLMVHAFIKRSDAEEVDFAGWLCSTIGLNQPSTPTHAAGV

[4] = target: T1, Dual specificity mitogen-activated protein kinase kinase 1; assay: Inhibition of MEK1-mediated ERK1 phosphorylation in human HCT116 cells after 2 hrs by immunofluorescence high content imaging
[5] = Clearance in rat at 1 mg/kg, iv; assay type: ADME, organism-based; parameters: dose 1 mg/kg, route intravenous; settings: in vivo
[6] = target: T1, Dual specificity mitogen-activated protein kinase kinase 1; assay: Inhibition of MEK1-mediated ERK1 phosphorylation in human A375 cells after 2 hrs by immunofluorescence high content imaging
[7] = AUC in rat at 1 mg/kg, iv; assay type: ADME, organism-based; parameters: dose 1 mg/kg, route intravenous; settings: plasma
[8] = Oral bioavailability in rat at 5 mg/kg; assay type: ADME, organism-based; settings: in vivo
How it was run: (§1)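 Oral PK: rat dosed 5 mg/kg PO as solution; mouse dosed 25 mg/kg PO as suspension. Plasma AUC (μM·h) and bioavailability F (%) determined.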

[9] = Volume of distribution at steady state in rat at 1 mg/kg, iv; assay type: ADME, organism-based; parameters: dose 1 mg/kg, route intravenous; settings: in vivo, read-out: Vdss
[10] = Plasma protein binding in rat; assay type: ADME, cell-free; settings: read-out: PPB (converted)
[11] = Ratio of EC50 for human A375 cells to IC50 for MEK1-mediated ERK1 phosphorylation; parameters: species or system A-375
[12] = AUC in rat at 5 mg/kg, po; assay type: ADME, organism-based; parameters: dose 5 mg/kg, route oral; settings: plasma; how it was run: as §1
[13] = Ratio of EC50 for human HCT116 cells to IC50 for MEK1-mediated ERK1 phosphorylation; parameters: species or system HCT-116
[14] = system: A-375; assay: Ratio of EC50 for human HCT116 cells to EC50 for human A375 cells; assay type: functional
[15] = Half life in rat at 1 mg/kg, iv; assay type: ADME, organism-based; parameters: dose 1 mg/kg, route intravenous; settings: in vivo
[16] = organism: Rattus norvegicus; assay: Unbound clearance in rat; assay type: ADME, organism-based; settings: in vivo
[17] = system: Rattus norvegicus; assay: Unbound AUC in po dosed rat; assay type: ADME, organism-based; settings: in vivo
[18] = Efflux ratio of permeability from basal to apical to apical to basal side of MDCK cells; assay type: ADME, cell-based, Canis lupus familiaris; settings: dog
How it was run: (§2)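 MDCK monolayer permeability measured in A→B and B→A directions, expressed as ×10⁻⁶ cm/s; efflux ratio taken as B:A over A:B.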

[19] = Permeability from basal to apical side of MDCK cells; assay type: ADME, cell-based, Canis lupus familiaris; settings: dog, read-out: permeability; how it was run: as §2
[20] = Permeability from apical to basal side of MDCK cells; assay type: ADME, cell-based, Canis lupus familiaris; settings: dog, read-out: permeability; how it was run: as §2
[21] = system: HCT-116; assay: Antitumor activity against human HCT116 cells xenografted in nude nu/nu mouse assessed as tumor growth inhibition at 5 mg/kg, po administered QD for 3 weeks relative to vehicle-treated control; assay type: functional
How it was run: (§3)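 HCT116 colorectal xenografts in nude mice; animals randomized, dosed orally once daily for 3 weeks at 5, 25 or 75 mg/kg vs vehicle. Tumor volume and body weight tracked; animals euthanized at tumor volume >2000 mm³ or body weight loss >20%.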

[22] = system: Mus musculus; assay: Toxicity in nude nu/nu mouse bearing human HCT116 xenograft assessed as body weight loss at 75 mg/kg, po administered QD for 3 weeks relative to vehicle-treated; assay type: organism-based; parameters: dose 75 mg/kg, route oral; settings: in vivo, 504 h; how it was run: as §3
[23] = Half life in mouse at 25 mg/kg, po; assay type: ADME, organism-based; parameters: dose 25 mg/kg, route oral; settings: in vivo
[24] = Volume of distribution at steady state in mouse at 1 mg/kg, iv; assay type: ADME, organism-based; parameters: dose 1 mg/kg, route intravenous; settings: in vivo, read-out: Vdss
[25] = system: Rattus norvegicus; assay: Drug metabolism in rat assessed as hydroxamate cleavage at 5 mg/kg, po; assay type: ADME, organism-based; parameters: dose 5 mg/kg, route oral; settings: in vivo
[26] = system: Mus musculus; assay: Toxicity in nude nu/nu mouse bearing human HCT116 xenograft assessed as body weight loss at 5 mg/kg, po administered QD for 3 weeks relative to vehicle-treated; assay type: organism-based; parameters: dose 5 mg/kg, route oral; settings: in vivo, 504 h; how it was run: as §3
[27] = system: Rattus norvegicus; assay: Drug metabolism in rat assessed as glucuronidation at 5 mg/kg, po; assay type: ADME, organism-based; parameters: dose 5 mg/kg, route oral; settings: in vivo
[28] = Solubility of the compound in fasted state simulated intestinal fluid; assay type: physicochemical
How it was run: (§4)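 Solubility measured in aqueous buffer at pH 6.5 and in fasted-state simulated intestinal fluid (FASSIF), expressed in […].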

[29] = Clearance in mouse at 1 mg/kg, iv; assay type: ADME, organism-based; parameters: dose 1 mg/kg, route intravenous; settings: in vivo
[30] = system: Mus musculus; assay: (§5) AUC in mouse at 25 mg/kg, po; assay type: ADME, organism-based, Plasma; parameters: dose 25 mg/kg, route oral; settings: in vivo; how it was run: as §1
[31] = Solubility of the compound at pH 6.5; assay type: physicochemical; settings: buffer; how it was run: as §4
[32] = system: Mus musculus; assay: Inhibition of MEK-mediated ERK1/2 Thr185/Tyr187 phosphorylation in human HCT116 cells xenografted in nude nu/nu mouse at 25 mg/kg, po administered as single dose after 8 hrs relative to vehicle-treated control; assay type: functional; settings: HCT-116, 8 h
[33] = system: Mus musculus; assay: Oral bioavailability in mouse at 25 mg/kg; assay type: ADME, organism-based; settings: in vivo; how it was run: as §1
[34] = Half life in mouse at 1 mg/kg, iv; assay type: ADME, organism-based; parameters: dose 1 mg/kg, route intravenous; settings: in vivo
[35] = Plasma protein binding in mouse; assay type: ADME, cell-free; settings: read-out: PPB (converted)
[36] = system: Mus musculus; assay: (§6) AUC in mouse at 1 mg/kg, iv; assay type: ADME, organism-based, Plasma; parameters: dose 1 mg/kg, route intravenous; settings: in vivo
[37] = system: HCT-116; assay: Antitumor activity against human HCT116 cells xenografted in nude nu/nu mouse assessed as tumor growth inhibition at 25 and 75 mg/kg, po administered QD for 3 weeks relative to vehicle-treated; assay type: functional, organism-based; parameters: dose 75 mg/kg; how it was run: as §3
[38] = target: Cytochrome P450 2C9 (Homo sapiens, UniProt P11712); assay: Inhibition of CYP2C9; assay type: ADME
Sequence of Cytochrome P450 2C9 (P11712 whole entry): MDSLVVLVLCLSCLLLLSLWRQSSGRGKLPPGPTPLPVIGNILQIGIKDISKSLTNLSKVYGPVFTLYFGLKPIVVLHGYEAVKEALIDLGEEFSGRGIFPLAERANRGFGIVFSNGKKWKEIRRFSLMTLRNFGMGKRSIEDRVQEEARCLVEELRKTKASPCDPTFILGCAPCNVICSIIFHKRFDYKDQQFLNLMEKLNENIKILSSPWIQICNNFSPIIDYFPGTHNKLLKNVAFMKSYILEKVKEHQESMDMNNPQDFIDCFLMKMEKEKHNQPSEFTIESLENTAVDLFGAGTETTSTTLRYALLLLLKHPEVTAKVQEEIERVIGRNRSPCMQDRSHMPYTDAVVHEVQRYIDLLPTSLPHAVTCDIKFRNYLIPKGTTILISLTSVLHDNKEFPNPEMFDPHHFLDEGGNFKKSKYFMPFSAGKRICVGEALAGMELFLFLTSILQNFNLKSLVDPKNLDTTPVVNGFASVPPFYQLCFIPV

[39] = target: Cytochrome P450 2C19 (Homo sapiens, UniProt P33261); assay: Inhibition of CYP2C19; assay type: ADME
Sequence of Cytochrome P450 2C19 (P33261 whole entry): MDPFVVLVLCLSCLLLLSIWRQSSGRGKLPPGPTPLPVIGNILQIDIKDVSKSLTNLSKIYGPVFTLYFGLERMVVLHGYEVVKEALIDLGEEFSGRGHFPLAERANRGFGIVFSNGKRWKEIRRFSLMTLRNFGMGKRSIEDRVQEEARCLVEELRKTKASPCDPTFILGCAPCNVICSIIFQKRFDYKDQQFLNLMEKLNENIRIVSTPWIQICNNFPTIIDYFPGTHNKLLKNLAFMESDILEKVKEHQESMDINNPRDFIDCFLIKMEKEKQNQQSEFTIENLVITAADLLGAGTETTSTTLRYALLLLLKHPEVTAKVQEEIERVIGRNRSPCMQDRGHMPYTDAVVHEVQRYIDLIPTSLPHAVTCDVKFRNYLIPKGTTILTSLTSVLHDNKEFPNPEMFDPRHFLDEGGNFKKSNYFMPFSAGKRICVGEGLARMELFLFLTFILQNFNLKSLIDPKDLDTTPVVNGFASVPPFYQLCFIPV

[40] = as §5; assay type: ADME, organism-based, Plasma; parameters: dose 25 mg/kg, route oral; settings: plasma; how it was run: as §1
[41] = as §6; assay type: ADME, organism-based, Plasma; parameters: dose 1 mg/kg, route intravenous; settings: plasma

- EC50 [1]: 9 nM
- EC50 [2]: 127 nM
SMILES: O=C(NOCC1CC1)c1ccc2[nH]ncc2c1Nc1ccc(I)cc1F

- EC50 [1]: 264 nM
- EC50 [2]: 314 nM
SMILES: O=C(NOC[C@H](O)CO)c1oc2ccncc2c1Nc1ccc(I)cc1F

- inhibition (INH) [38]: Not Active
- EC50 [1]: 7 nM
- inhibition (INH) [39]: Not Active
- EC50 [2]: 44 nM
SMILES: O=C(NOCCO)c1ccc2cnsc2c1Nc1ccc(I)cc1F

More lines, now with the values behind:

SMILES: O=C(NOCCO)c1ccc2[nH]ncc2c1Nc1ccc(Br)cc1F
- IC50 [3]: 125 nM
- EC50 [4]: 3.4 nM
- clearance [5]: 54 mL/min/kg
- EC50 [6]: 6.4 nM
- EC50 [1]: 19 nM
- AUC [7]: 0.75 µM·h
- bioavailability [8]: 34%
- Vd [9]: 1.5 L/kg
- fraction unbound [10]: 0.035
- Ratio [11]: 0.15
- AUC [12]: 1.29 µM·h
- Ratio [13]: 1.5
- EC50 [2]: 193 nM
- Ratio EC50 [14]: 8
- half-life [15]: 0.36 h

SMILES: O=C(NOC[C@H](O)CO)c1ccc2cnsc2c1Nc1ccc(I)cc1F
- IC50 [3]: 20 nM
- EC50 [4]: 0.9 nM
- clearance [5]: 15 mL/min/kg
- EC50 [6]: 1.1 nM
- EC50 [1]: 10 nM
- AUC [7]: 2.2 µM·h
- bioavailability [8]: 51%
- Vd [9]: 0.97 L/kg
- fraction unbound [10]: 0.008
- Ratio [11]: 0.47
- AUC [12]: 5.7 µM·h
- CL free [16]: 1875 mL/min/kg
- Ratio [13]: 2.9
- EC50 [2]: 62 nM
- fAUC [17]: 0.046 µM·h
- half-life [15]: 1.6 h

SMILES: O=C(NOC[C@H](O)CO)c1ccc2[nH]ncc2c1Nc1ccc(I)cc1F
- IC50 [3]: 15 nM
- efflux ratio [18]: 3.5
- EC50 [4]: 0.4 nM
- Papp B→A [19]: 7.1 ×10⁻⁶ cm/s
- EC50 [6]: 3.7 nM
- EC50 [1]: 12 nM
- Ratio [11]: 0.8
- Ratio [13]: 2
- EC50 [2]: 31 nM
- Papp A→B [20]: 2 ×10⁻⁶ cm/s

SMILES: CCONC(=O)c1ccc2[nH]ncc2c1Nc1ccc(I)cc1F
- IC50 [3]: 93 nM
- EC50 [4]: 1.3 nM
- EC50 [6]: 2.4 nM
- EC50 [1]: 4.9 nM
- EC50 [2]: 132 nM

SMILES: O=C(NCCCO)c1ccc2[nH]ncc2c1Nc1ccc(I)cc1F
- IC50 [3]: > 10000 nM

SMILES: O=C(NOCCO)c1ccc2[nH]ncc2c1Nc1ccc(I)cc1F
- inhibition in vivo at 5 mg/kg ([21]; HCT-116, 504 h, read-out: GI): 94%
- Activity [22]: 10%
- half-life [23]: 2.9 h
- Papp B→A [19]: 13.8 ×10⁻⁶ cm/s
- clearance [5]: 36 mL/min/kg
- Vd [24]: 2 L/kg
- Drug metabolism [25]: Active
- EC50 [1]: 2 nM
- Activity [26]: Non-toxic
- AUC [7]: 1.01 µM·h
- Drug metabolism [27]: Active
- solubility [28]: 180 µg/mL (≈ 395 µM)
- bioavailability [8]: 21%
- Vd [9]: 2.4 L/kg
- clearance [29]: 88 mL/min/kg
- fraction unbound [10]: 0.039
- AUC [30]: 1.96 µM·h
- solubility [31]: 80 µg/mL (≈ 175 µM)
- inhibition in vivo at 25 mg/kg [32]: 70%
- AUC [12]: 1.06 µM·h
- F [33]: 94%
- half-life [34]: 0.6 h
- CL free [16]: 923 mL/min/kg
- EC50 [2]: 16 nM
- fraction unbound [35]: 0.03
- fAUC [17]: 0.04 µM·h
- Papp A→B [20]: 9.9 ×10⁻⁶ cm/s
- AUC [36]: 0.41 µM·h
- half-life [15]: 1.4 h
- growth inhibition (GI) [37]: Active

SMILES: C[C@H](O)CONC(=O)c1oc2c(F)cncc2c1Nc1ccc(I)cc1F
- IC50 [3]: 35 nM
- Activity [21]: Active
- EC50 [4]: 4 nM
- Vd [24]: 0.71 L/kg
- EC50 [6]: 7.2 nM
- EC50 [1]: 23 nM
- clearance [29]: 7.7 mL/min/kg
- AUC [40]: 192 µM·h
- Ratio [11]: 0.65
- F [33]: 173%
- half-life [34]: 2.3 h
- Ratio [13]: 5
- EC50 [2]: 175 nM
- Ratio EC50 [14]: 8
- fraction unbound [35]: 0.016
- AUC [41]: 4.42 µM·h
